15 compounds from ChEMBL document CHEMBL4041512, “Rational design of nitrofuran derivatives: Synthesis and valuation as inhibitors of Trypanosoma cruzi trypanothione reductase” (Eur J Med Chem, 2017) can be followed below.

The structures appear in SMILES notation. Calls of active or inactive are those of the source. No cut-off for these calls is given here.

For one data set, the target named is Trypanothione reductase (Trypanosoma cruzi, UniProt P28593). The experiment in a line: Uncompetitive inhibition of Trypanosoma cruzi trypanothione reductase using […] as substrate at pH 7.5 in presence of NADPH by photometric method. Put shortly: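 Reactions started with NADPH; compound-free reactions serve as control. Initial rates were plotted against TS₂ concentration and Ki was taken as the mean of at least three independent data sets, within ±10%.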

Data set [1] has as its target Trypanothione reductase (Trypanosoma cruzi) (UniProt P28593). The experiment in a line: Inhibition of Trypanosoma cruzi trypanothione reductase at 100 uM using […] as substrate at pH 7.5 in presence of NADPH by photometric method. Particulars: TDE = time-dependent effect.
The test system of data set [2] is Trypanosoma cruzi. The experiment in a line: Anti-parasitic activity against Trypanosoma cruzi Dm28c epimastigotes in logarithmic phase measured after 24 to 48 hrs by resazurin assay. It counts as functional. Put shortly:
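Log-phase Dm28c epimastigotes at 1x10⁶ cells/ml in PBS plus 2% (w/v) glucose. Derivatives added at 0.1-100 µM final. Incubation 24-48 h, then viability read by resazurin. DMSO-only wells serve as negative control. Resazurin is also run with compound but no parasites. IC50 is the mean of at least three independent experiments, reproducible within ±10%.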

The subject of another data set is HeLa. The experiment in a line: Cytotoxicity against human HeLa cells measured after 24 hrs by crystal violet staining based assay. It counts as cell-based. The method, boiled down: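 HeLa cells seeded at 2.5 x 10⁴ cells/well in DMEM with 2% FBS, 24 h at 37°C, 5% CO₂. Medium replaced with compound, eight serial dilutions in duplicate, 24 h at 37°C. Cells fixed and stained with 0.75% crystal violet in 40% methanol for 10 min. Dye dissolved in 20% acetic acid and read at 540 nm, triplicate means. Untreated cells are the negative control.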

The nature of data set [3]: Selectivity index, ratio of EC50 for cytotoxicity against human HeLa cells to IC50 for anti-parasitic activity against Trypanosoma cruzi Dm28c epimastigotes. It counts as toxicity, cell-based. As to conditions: read-out: Selectivity Index. The method, boiled down: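 HeLa crystal violet EC50 (24 h) divided by epimastigote IC50 (resazurin, 48 h growth).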
Data set [4] relates to Trypanosoma cruzi. The experiment in a line: Potency index, ratio of nifurtimox IC50 to test compound IC50 for Trypanosoma cruzi Dm28c epimastigotes in logarithmic phase. The data set is classed as functional.
Data set [5] concerns Trypanosoma cruzi. The experiment in a line: Anti-parasitic activity against Trypanosoma cruzi Dm28c epimastigotes in logarithmic phase assessed as morphological changes at 30 uM measured after 48 hrs by resazurin assay. It counts as functional. In general terms: Alamar Blue is a resazurin reagent that responds to reducing activity.

Chain of Trypanothione reductase (P28593 whole entry): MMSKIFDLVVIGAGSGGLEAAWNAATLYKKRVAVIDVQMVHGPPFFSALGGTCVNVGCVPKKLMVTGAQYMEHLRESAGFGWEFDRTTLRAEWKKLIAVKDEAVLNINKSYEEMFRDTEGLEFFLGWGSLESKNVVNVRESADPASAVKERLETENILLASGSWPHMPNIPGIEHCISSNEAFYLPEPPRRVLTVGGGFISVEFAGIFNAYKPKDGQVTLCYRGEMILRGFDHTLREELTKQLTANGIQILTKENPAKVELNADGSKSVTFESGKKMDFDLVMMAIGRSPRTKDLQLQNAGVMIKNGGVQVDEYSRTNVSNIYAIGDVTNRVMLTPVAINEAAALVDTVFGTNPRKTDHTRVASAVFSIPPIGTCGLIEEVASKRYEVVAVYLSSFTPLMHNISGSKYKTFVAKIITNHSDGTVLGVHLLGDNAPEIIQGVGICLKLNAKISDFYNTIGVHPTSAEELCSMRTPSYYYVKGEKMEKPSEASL
Chain of Trypanothione reductase (Trypanosoma cruzi) (P28593 whole entry, looked up): as the sequence (P28593 whole entry) above

A word on the Ki: it is the dissociation constant of the complex between target and ligand, obtained from inhibition or displacement. What is called IC50 is the point on the concentration scale where inhibition reaches its midpoint. Usually EC50 stands for the concentration giving half of the maximal effect. High values mean lower potency in that assay, low ones higher potency in that assay. As to `O=C(c1ccc([N+](=O)[O-])o1)N(Cc1ccccc1)Cc1ccccc1`, the inhibition constant Ki at Trypanothione reductase was determined as 68 µM. Moreover, in data set [1], the inhibition entry was “Tde”. Besides, in the data set on Trypanosoma cruzi [2], the IC50 was 1.1 µM. Further, in the data set on HeLa, the 50% effective concentration (EC50) was found to be 78 µM. In addition, the selectivity ratio in data set [3] turned out to be 70.1. Moreover, the “Ratio IC50” value in the data set on Trypanosoma cruzi [4] came to 4.

In the case of `CCCN(CCC)C(=O)c1ccc([N+](=O)[O-])o1`, the inhibition constant Ki at Trypanothione reductase was 183 µM. This compound also returned an IC50 in the data set with Trypanosoma cruzi [2] of 19.6 µM.

`CCN(CC)CCCNC(=O)c1ccc([N+](=O)[O-])o1`: the Ki at Trypanothione reductase amounted to 128 µM. Further, it took 25 µM to reach half-maximal inhibition in the data set with Trypanosoma cruzi [2] (IC50). In the data set with HeLa, this compound registered an EC50 of 100 µM. Further, the selectivity ratio in data set [3] was found to be 4.

On to `CN(C)CCNC(=O)c1ccc([N+](=O)[O-])o1`, for which, on Trypanothione reductase, the inhibition constant (Ki) is 136 µM. In addition, in the data set on Trypanosoma cruzi [2], 36 µM corresponded to half-maximal inhibition (IC50).

For `O=C(O)c1ccc([N+](=O)[O-])o1`, the inhibition result in data set [1] is “Tde”. The outcome in the data set with Trypanosoma cruzi [5] was inactive.

Regarding `CC(C)NC(=O)c1ccc([N+](=O)[O-])o1`, the Ki on Trypanothione reductase came out at 414 µM. Half-maximal inhibition in the data set on Trypanosoma cruzi [2] (IC50) was put at 18 µM. Besides, the concentration for a half-maximal effect (EC50) in the data set with HeLa is 211 µM. Also, the selectivity ratio in data set [3] is 11.7.

For the compound `CC(C)(C)NC(=O)c1ccc([N+](=O)[O-])o1`, the Ki on Trypanothione reductase turned out to be 313 µM. 35 µM corresponded to half-maximal inhibition with Trypanosoma cruzi [2] (IC50).

As to `CCCCNC(=O)c1ccc([N+](=O)[O-])o1`, the Ki on Trypanothione reductase came out at 315 µM. In the data set with Trypanosoma cruzi [2], it took 26 µM to reach half-maximal inhibition (IC50). In addition, in the data set on HeLa, a half-maximal response (EC50) required 152 µM. In addition, the selectivity ratio in data set [3] turned out to be 5.8.

For the compound `CC1CS(=O)(=O)CCN1/N=C/c1ccc([N+](=O)[O-])o1` (configuration not stated) [NIFURTIMOX], the inhibitory constant (Ki) on Trypanothione reductase turned out to be 245 µM. For the same compound, 4 µM corresponded to half-maximal inhibition in the data set with Trypanosoma cruzi [2] (IC50). For the same compound, a half-maximal response in the data set on HeLa (EC50) required 272 µM. Moreover, the selectivity ratio in data set [3] is 68.

For `O=C(c1ccc([N+](=O)[O-])o1)N1CCCC1`, on Trypanothione reductase, the inhibitory constant (Ki) is 187 µM. Besides, the IC50 with Trypanosoma cruzi [2] is 64 µM.

For `CN(C)CCCNC(=O)c1ccc([N+](=O)[O-])o1`, at Trypanothione reductase, the inhibition constant (Ki) turned out to be 118 µM. Besides, the inhibition entry in data set [1] is “Tde”. In the data set on Trypanosoma cruzi [2], this compound displayed an IC50 of 19 µM. The half-maximal effective concentration (EC50) in the data set with HeLa was determined as 74 µM. Besides, the selectivity ratio in data set [3] was determined as 3.9.

For `O=C(NCc1ccccc1)c1ccc([N+](=O)[O-])o1`, at Trypanothione reductase, the Ki was 61 µM. In data set [1], the inhibition result was “Tde”. The same compound gave an IC50 with Trypanosoma cruzi [2] of 15 µM. In the data set with HeLa, this compound showed an EC50 of 123 µM. Also, the selectivity ratio in data set [3] is 8.2.

Take `CCC(C)NC(=O)c1ccc([N+](=O)[O-])o1` (configuration not stated): the Ki on Trypanothione reductase was determined as 1180 µM. The same compound came in with a half-maximal inhibitory concentration (IC50) in the data set on Trypanosoma cruzi [2] of 23 µM. In the data set on HeLa, this compound showed an EC50 of 165 µM. The selectivity ratio in data set [3] came out at 7.2.

As to `O=C(c1ccc([N+](=O)[O-])o1)N1CCCCC1`, the Ki at Trypanothione reductase is 282 µM. In the data set on Trypanosoma cruzi [2], this compound had an IC50 of 103 µM.

For `CCCNC(=O)c1ccc([N+](=O)[O-])o1`, the inhibition constant (Ki) on Trypanothione reductase came out at 336 µM. The compound also yielded a half-maximal inhibitory concentration (IC50) in the data set with Trypanosoma cruzi [2] of 17 µM. In addition, the 50% effective concentration (EC50) in the data set with HeLa came out at 150 µM. Moreover, the selectivity ratio in data set [3] came to 8.8.
